The results in this text go back to ChEMBL document CHEMBL5107948, “Activity-based protein profiling reveals deubiquitinase and aldehyde dehydrogenase targets of a cyanopyrrolidine probe” (RSC Med Chem, 2021).

Activity calls are given as the source filed them. The rule behind the calls is not given here.

The target in assay [1] is Ubiquitin carboxyl-terminal hydrolase isozyme L1 (Homo sapiens) (UniProt P09936). Put plainly: Binding affinity to GST-tagged recombinant UCHL1 (unknown origin) assessed as covalent adduct formation at 13 uM incubated for 1 hr by LC-ESI-MS analysis.
Assay [2] shares this target. The assay is described as follows: Inhibition of UCHL1 in human HEK293 cells using HA-Ub-VME as substrate at 0.1 to 10 uM incubated for 1 hr by immunoblotting analysis. It is filed as cell-based. To be noted: dose 0.1-10 µM. In a few lines:
(§1)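 Near-confluent HEK293 cells treated with compound in medium for 1 h at 37 °C, lysed in Tris/NP-40/CHAPS buffer with benzonase. Lysate (20 µg) reacted with HA-Ahx-Ahx-Ub-VME (0.5 µg) 15 min at room temperature, boiled 5 min at 95 °C in SDS loading buffer with BME, SDS-PAGE and immunoblot.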

The target is the same in assay [3]. Put plainly: Inhibition of GST-tagged recombinant UCHL1 (unknown origin) using Ub-Lys-TAMRA as substrate at 1 uM incubated for 30 mins by fluorescence polarization assay. The gist of the method: (§2)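 Recombinant DUB (UCHL1 or UCHL3 at 5 nM) preincubated 30 min RT with 8-point compound dilutions in Tris pH 7.5/NaCl or Tris pH 7.5 buffer with Tween-20, BSA and 5 mM BME. Ub-Lys-TAMRA (50 nM) added; fluorescence polarization (Ex 540/Em 590 nm) read at once and after 2 h RT. Triplicate; four-parameter IC50.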
On the technique in general: In fluorescence polarisation assays a small probe gives low polarisation when free and higher when bound to something large.

Assay [4] has as its target T1, Ubiquitin carboxyl-terminal hydrolase isozyme L5 (Homo sapiens) (UniProt Q9Y5K5).
T1 sequence (whole entry): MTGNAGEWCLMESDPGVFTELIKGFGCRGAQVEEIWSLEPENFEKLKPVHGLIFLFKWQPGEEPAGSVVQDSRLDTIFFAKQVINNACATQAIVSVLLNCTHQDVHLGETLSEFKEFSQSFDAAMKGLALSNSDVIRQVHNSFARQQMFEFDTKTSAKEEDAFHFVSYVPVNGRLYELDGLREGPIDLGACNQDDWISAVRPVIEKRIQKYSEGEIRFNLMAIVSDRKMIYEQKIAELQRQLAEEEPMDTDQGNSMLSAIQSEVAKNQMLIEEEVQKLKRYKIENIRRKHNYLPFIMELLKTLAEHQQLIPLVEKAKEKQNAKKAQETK
The assay is described as follows: Inhibition of UCHL5 in human HEK293 cells using HA-Ub-VME as substrate at 0.1 to 10 uM incubated for 1 hr by immunoblotting analysis. Format: cell-based. To be noted: dose 0.1-10 µM. The gist of the method:
as §1
(In western blotting, separated proteins are transferred to a membrane and probed.)

For assay [5], the target named is T2, Ubiquitin carboxyl-terminal hydrolase isozyme L3 (Homo sapiens) (UniProt P15374).
T2 sequence (whole entry): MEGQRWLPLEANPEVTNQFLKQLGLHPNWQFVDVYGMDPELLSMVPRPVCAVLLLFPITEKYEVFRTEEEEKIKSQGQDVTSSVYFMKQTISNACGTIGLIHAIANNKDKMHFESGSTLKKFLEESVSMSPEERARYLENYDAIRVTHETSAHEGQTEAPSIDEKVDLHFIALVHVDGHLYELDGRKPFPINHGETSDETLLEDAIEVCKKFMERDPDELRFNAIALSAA
The assay is described as follows: Inhibition of UCHL3 in human HEK293 cells using HA-Ub-VME as substrate at 0.1 to 10 uM incubated for 1 hr by immunoblotting analysis. It is filed as cell-based. To be noted: dose 0.1-10 µM. In a few lines:
as §1

Assay [6] concerns the target T3, Ubiquitin carboxyl-terminal hydrolase isozyme L3 (Homo sapiens, UniProt P15374).
T3 sequence (P15374 whole entry): T2 sequence (whole entry)
Put plainly: Inhibition of GST-tagged recombinant UCHL3 (unknown origin) using Ub-Lys-TAMRA as substrate incubated for 30 mins by fluorescence polarization assay. The gist of the method: as §2

The target in assay [7] is T4, Ubiquitin carboxyl-terminal hydrolase isozyme L1 (Homo sapiens, UniProt P09936).
T4 sequence (P09936 whole entry): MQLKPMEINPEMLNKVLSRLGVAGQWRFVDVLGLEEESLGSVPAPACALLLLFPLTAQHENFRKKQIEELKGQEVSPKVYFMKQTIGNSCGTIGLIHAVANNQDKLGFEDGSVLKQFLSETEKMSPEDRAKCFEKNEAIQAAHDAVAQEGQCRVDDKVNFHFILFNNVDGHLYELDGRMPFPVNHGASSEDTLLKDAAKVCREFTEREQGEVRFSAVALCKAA
The assay is described as follows: Inhibition of FLAG-tagged UCHL1 (unknown origin) expressed in CAL-51 cells using HA-Ub-VME as substrate incubated for 30 mins by HTRF assay. Format: cell-based. In a few lines: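 Cal51 cells stably expressing FLAG-UCHL1, plated overnight, exposed to compound 1 h at 37 °C. Washed, lysed 30 min on ice in Tris/NaCl/NP-40/CHAPS/MgCl2/BME buffer. Lysate mixed with HA-Ub-VME (100 nM) 30 min RT; anti-FLAG cryptate and anti-HA-XL added, overnight at 4 °C. HTRF Delta F read; IC50 by four-parameter fit, two biological triplicates.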
Background: TR-FRET usually uses a lanthanide donor and a delayed reading to cut background.

The target in assay [8] is T5, Ubiquitin carboxyl-terminal hydrolase BAP1 (Homo sapiens) (UniProt Q92560).
T5 sequence (whole entry): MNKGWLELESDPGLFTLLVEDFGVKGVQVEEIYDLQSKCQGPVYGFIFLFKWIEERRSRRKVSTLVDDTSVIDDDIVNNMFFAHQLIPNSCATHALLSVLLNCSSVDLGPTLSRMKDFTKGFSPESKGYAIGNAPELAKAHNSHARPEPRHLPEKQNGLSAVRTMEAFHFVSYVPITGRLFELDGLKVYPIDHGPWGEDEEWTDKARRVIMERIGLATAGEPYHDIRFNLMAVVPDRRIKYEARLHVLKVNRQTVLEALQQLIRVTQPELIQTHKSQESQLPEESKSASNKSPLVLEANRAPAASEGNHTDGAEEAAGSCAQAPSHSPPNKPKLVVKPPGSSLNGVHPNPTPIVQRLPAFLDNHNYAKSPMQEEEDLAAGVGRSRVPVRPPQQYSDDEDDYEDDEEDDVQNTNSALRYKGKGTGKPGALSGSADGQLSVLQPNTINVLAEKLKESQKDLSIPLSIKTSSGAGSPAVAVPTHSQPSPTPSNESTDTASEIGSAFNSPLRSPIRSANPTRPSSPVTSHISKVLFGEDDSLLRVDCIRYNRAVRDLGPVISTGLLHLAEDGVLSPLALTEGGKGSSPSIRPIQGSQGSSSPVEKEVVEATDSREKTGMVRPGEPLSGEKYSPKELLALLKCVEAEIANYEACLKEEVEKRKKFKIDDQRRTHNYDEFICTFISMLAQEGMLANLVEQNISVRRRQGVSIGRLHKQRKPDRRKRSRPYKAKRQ
Put plainly: Inhibition of BAP1 in human HEK293 cells using HA-Ub-VME as substrate at 0.1 to 10 uM incubated for 1 hr by immunoblotting analysis. Format: cell-based. To be noted: dose 0.1-10 µM. In a few lines:
as §1

As for `C#Cc1ccc(-c2cnc(NC(=O)[C@H]3CCN(C#N)C3)s2)cc1`, the outcome in assay [1] was Active. Moreover, the inhibition entry in assay [2], in assay [3], in assay [4], in assay [5] and in assay [8] was “Active” in each case. The IC50 in assay [6] was over 10 µM; in assay [7], 830 nM.

Consider `N#CN1CC[C@H](C(=O)Nc2ncc(-c3ccccc3)s2)C1`, for which the outcome in assay [1] was Active. Moreover, the inhibition entry in assay [2], in assay [3], in assay [4], in assay [5] and in assay [8] was “Active” each time. Moreover, the IC50 in assay [6] is over 10 µM; in assay [7], 550 nM.

Usually IC50 stands for the concentration that inhibits the measured activity by half.
